Assay results as given in ChEMBL document CHEMBL4229494, “Novel tertiary sulfonamides as potent anti-cancer agents” (Bioorg Med Chem, 2018).
In brackets after ≈: the same amount, converted by molar mass. One block for each compound: values may come before it.

What was measured:
MDA-MB-231 [1] = assay: Antiproliferative activity against human MDA-MB-231 cells after 24 hrs by SYBR green dye based fluorescence assay; assay type: functional, cell-based; settings: MDA-MB-231, 24 h
Outline: (§1)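 Cells were plated at 500/well in DMEM/10% FBS and allowed to attach for 24 h at 37 °C, 5% CO2. They were then exposed to 1.6 nM–5 µM or DMSO. One plate was harvested every 24 h over 7 days and frozen at -20 °C. DNA was quantified by SYBR Green fluorescence (Ex495/Em535). Triplicate values relative to DMSO went to nonlinear regression for IC50.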

[2] = Inhibition of Wnt3A-induced Wnt transcription (unknown origin) expressed in HEK293 cells coexpressing TK-driven Rluc after 20 to 22 hrs by super-top flash reporter gene assay; assay type: cell-based; settings: Homo sapiens
Outline: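 HEK-293 cells (DMEM, 10% FBS) were co-transfected with Super(8x)TOPflash, a Wnt3A expression vector and TK-driven Renilla luciferase. After 8 h at 37 °C, 5% CO2, cells were seeded at 25,000/well and treated at 1.6, 8, 40, 200, 1000 or 5000 nM, or with DMSO, for 20-22 h in triplicate. Firefly/Renilla luminescence was taken relative to DMSO, and IC50 was found by nonlinear regression.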

[3] = Lipophilicity, log D of the compound at pH 3; assay type: physicochemical; settings: buffer
[4] = Lipophilicity, log D of the compound at pH 7; assay type: physicochemical; settings: buffer
[5] = Solubility of the compound; assay type: physicochemical
MCF7 [6] = assay: Induction of apoptosis in human MCF7 cells after 24 hrs by caspase-Glo 3/7 reagent based luminescence assay; assay type: functional, cell-based; settings: MCF7, 24 h
Outline: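 MCF-7 cells were plated at 25,000/well (DMEM, 10% FBS) and grown 24 h, then treated at 1.6 nM–5 µM or with DMSO for 24 h. Caspase 3/7 activity was read by Caspase-Glo 3/7 luminescence. Triplicate signals relative to DMSO were analysed by nonlinear regression.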

MCF7 [7] = assay: Antiproliferative activity against human MCF7 cells after 24 hrs by SYBR green dye based fluorescence assay; assay type: functional, cell-based; settings: MCF7, 24 h; outline: as §1
MDA-MB-231 [8] = assay: Potentiation of doxorubicin-induced antiproliferative activity against human MDA-MB-231 cells at 8 nM after 72 hrs by SYBR green dye based fluorescence assay relative to control; assay type: functional
Outline: (§2)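 Cells were plated at 2,000/well (DMEM, 10% FBS) and incubated 24 h at 37 °C, 5% CO2. Test compound at 1.6 nM–2 µM was given with or without doxorubicin (MCF-7: 1.6 nM–2 µM; MDA-MB-231: 4 nM–5 µM), or DMSO, for 72 h. DNA was measured by SYBR Green fluorescence (Ex495/Em535). Triplicate values relative to DMSO were used for IC50 and Chou-Talalay combination index analysis.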

MCF7 [9] = assay: Synergistic antiproliferative activity against human MCF7 cells assessed as combination index at ED90 after 72 hrs in presence of doxorubicin by SYBR green dye based fluorescence assay; assay type: functional; outline: as §2
MDA-MB-231 [10] = assay: Synergistic antiproliferative activity against human MDA-MB-231 cells assessed as combination index at ED75 after 72 hrs in presence of doxorubicin by SYBR green dye based fluorescence assay; assay type: functional; outline: as §2
[11] = Metabolic stability in rat liver microsomes measured at > 60 mins in presence of NADPH by HPLC analysis; assay type: ADME, microsome; settings: 1 h
MDA-MB-231 [12] = assay: Synergistic antitumor activity against human MDA-MB-231 cells xenografted in athymic nude mouse assessed as reduction in tumor weight at 20 mg/kg, ip qd administered every consecutive day in presence of doxorubicin at 5 mg/kg/week measured on day 51; assay type: functional; set-up: scale not given: the % may be the effect or the level left
[13] = Metabolic stability in human liver microsomes measured at > 60 mins in presence of NADPH by HPLC analysis; assay type: ADME, microsome; settings: 1 h
[14] = Drug uptake in serum of athymic nude mouse xenografted with human MDA-MB-231 cells at 20 mg/kg, ip qd administered for 16 consecutive days by HPLC/MS analysis; assay type: ADME, organism-based; settings: read-out: Drug uptake
Outline: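 In the MDA-MB-231 xenografted nu/nu mice given 20 mg/kg/day i.p. for 16 days, serum drug concentration was measured by HPLC at the end of the study and confirmed by LCMS.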

MDA-MB-231 [15] = assay: Antitumor activity against human MDA-MB-231 cells xenografted in athymic nude mouse assessed as decrease in tumor volume at 20 mg/kg, ip qd administered for 16 consecutive days relative to control; assay type: functional; set-up: scale not given: the % may be the effect or the level left
MDA-MB-231 [16] = assay: Antitumor activity against human MDA-MB-231 cells xenografted in athymic nude mouse assessed as average tumor volume at 20 mg/kg, ip qd administered every consecutive day in presence of doxorubicin at 5 mg/kg/week measured on day 35 relative to control; assay type: functional
MDA-MB-231 [17] = assay: Antitumor activity against human MDA-MB-231 cells xenografted in athymic nude mouse assessed as decrease in tumor volume at 20 mg/kg, ip qd administered for 16 consecutive days in presence of doxorubicin at 5 mg/kg/week relative to control; assay type: functional; set-up: scale not given: the % may be the effect or the level left
MDA-MB-231 [18] = assay: Synergistic antiproliferative activity against human MDA-MB-231 cells assessed as combination index at ED90 after 72 hrs in presence of doxorubicin by SYBR green dye based fluorescence assay; assay type: functional; outline: as §2
MCF7 [19] = assay: Synergistic antiproliferative activity against human MCF7 cells assessed as combination index at 8 nM after 72 hrs in presence of doxorubicin by SYBR green dye based fluorescence assay; assay type: functional; outline: as §2
[20] = biological target: Voltage-gated inwardly rectifying potassium channel KCNH2 (Homo sapiens, UniProt Q12809); assay: Inhibition of human ERG up to 50 uM
MCF7 [21] = assay: Synergistic antiproliferative activity against human MCF7 cells assessed as combination index at ED75 after 72 hrs in presence of doxorubicin by SYBR green dye based fluorescence assay; assay type: functional; outline: as §2
Mus musculus [22] = assay: Upregulation of phospho Ser15-53 protein expression level in tumors of athymic nude mouse xenografted with human MDA-MB-231 cells at 20 mg/kg, ip qd administered every consecutive day in presence of doxorubicin at 5 mg/kg/week measured on day 51 by Western blot analysis relative to control; assay type: functional
Outline: (§3)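 MDA-MB-231 xenograft tumors were excised from nu/nu mice at study termination (day 51), after 16 days of i.p. treatment started on day 35. p53, phospho-Ser15-p53 and PARP cleavage were quantified by Western blot and compared with vehicle-treated animals.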

[23] = Oral bioavailability in rat; assay type: ADME, organism-based; settings: in vivo
[24] = Inhibition of human CYP450 at 50 uM; assay type: ADME
Mus musculus [25] = assay: Upregulation of p53 protein expression level in tumors of athymic nude mouse xenografted with human MDA-MB-231 cells at 20 mg/kg, ip qd administered every consecutive day in presence of doxorubicin at 5 mg/kg/week measured on day 51 by Western blot analysis relative to control; assay type: functional; outline: as §3
Mus musculus [26] = assay: Upregulation of PARP cleavage expression level in tumors of athymic nude mouse xenografted with human MDA-MB-231 cells at 20 mg/kg, ip qd administered every consecutive day in presence of doxorubicin at 5 mg/kg/week measured on day 51 by Western blot analysis relative to control; assay type: functional; outline: as §3
MDA-MB-231 [27] = assay: Antitumor activity against human MDA-MB-231 cells xenografted in athymic nude mouse assessed as average tumor volume at 20 mg/kg, ip qd administered every consecutive day in presence of doxorubicin at 5 mg/kg/week measured on day 51 (reference value: 653 +/- 192 mm3); assay type: functional
MDA-MB-231 [28] = assay: Synergistic antiproliferative activity against human MDA-MB-231 cells assessed as combination index at 8 nM after 72 hrs in presence of doxorubicin by SYBR green dye based fluorescence assay; assay type: functional; outline: as §2
MCF7 [29] = assay: Potentiation of doxorubicin-induced antiproliferative activity against human MCF7 cells at 8 nM after 72 hrs by SYBR green dye based fluorescence assay relative to control; assay type: functional; outline: as §2

Chain of Voltage-gated inwardly rectifying potassium channel KCNH2 (Q12809 whole entry): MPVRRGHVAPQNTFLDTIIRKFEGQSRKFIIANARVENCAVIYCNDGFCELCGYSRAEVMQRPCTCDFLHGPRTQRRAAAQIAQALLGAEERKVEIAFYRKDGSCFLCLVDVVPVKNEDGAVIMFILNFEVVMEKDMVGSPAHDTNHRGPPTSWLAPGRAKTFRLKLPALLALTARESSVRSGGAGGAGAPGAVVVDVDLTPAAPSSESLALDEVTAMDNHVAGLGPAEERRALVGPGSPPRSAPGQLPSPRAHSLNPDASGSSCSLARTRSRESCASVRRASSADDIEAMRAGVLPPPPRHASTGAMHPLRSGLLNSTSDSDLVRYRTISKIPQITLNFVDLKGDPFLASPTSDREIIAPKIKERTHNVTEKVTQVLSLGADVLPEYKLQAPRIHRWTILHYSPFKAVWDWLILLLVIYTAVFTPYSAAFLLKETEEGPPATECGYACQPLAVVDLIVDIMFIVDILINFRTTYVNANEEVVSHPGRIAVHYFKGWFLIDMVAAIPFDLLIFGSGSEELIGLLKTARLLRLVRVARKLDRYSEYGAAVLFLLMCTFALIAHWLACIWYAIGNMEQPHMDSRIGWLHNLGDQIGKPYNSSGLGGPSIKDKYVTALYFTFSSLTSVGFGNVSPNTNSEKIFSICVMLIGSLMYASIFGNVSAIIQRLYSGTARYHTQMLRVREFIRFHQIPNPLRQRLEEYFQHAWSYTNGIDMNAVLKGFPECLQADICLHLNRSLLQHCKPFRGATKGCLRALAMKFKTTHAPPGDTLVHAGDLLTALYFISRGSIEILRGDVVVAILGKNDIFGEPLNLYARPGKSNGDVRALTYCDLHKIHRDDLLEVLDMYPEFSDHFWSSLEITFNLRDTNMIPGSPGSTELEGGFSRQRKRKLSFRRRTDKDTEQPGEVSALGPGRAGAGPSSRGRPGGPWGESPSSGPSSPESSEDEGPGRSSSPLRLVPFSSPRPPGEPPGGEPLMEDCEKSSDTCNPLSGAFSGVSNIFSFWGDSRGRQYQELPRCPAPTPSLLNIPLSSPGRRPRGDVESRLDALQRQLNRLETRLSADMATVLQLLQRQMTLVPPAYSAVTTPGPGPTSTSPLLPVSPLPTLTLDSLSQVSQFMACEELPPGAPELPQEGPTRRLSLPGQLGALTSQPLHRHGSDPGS

IC50 (MDA-MB-231 [1]): 15 nM
IC50 [2]: 25 nM
logD [3]: 2.5
logD [4]: 2.5
solubility [5]: 7.8 µM (≈ 2.78 µg/mL)
EC50 (MCF7 [6]): 23 nM
IC50 (MCF7 [7]): 17 nM
Compound: O=C1CCCN1c1ccc(S(=O)(=O)N2CCCc3ccccc32)cc1

IC50 (MDA-MB-231 [1]): > 5000 nM
IC50 [2]: > 5000 nM
EC50 (MCF7 [6]): > 5000 nM
IC50 (MCF7 [7]): > 5000 nM
Compound: CCCN(c1ccccc1)S(=O)(=O)c1ccc(N2CCCC2=O)cc1

IC50 [2]: 10 nM
logD [3]: 1.7
logD [4]: 1.7
solubility [5]: 26.6 µM (≈ 9.53 µg/mL)
Compound: O=C1CCCN1c1ccc(S(=O)(=O)N2CCOc3ccccc32)cc1

Stability [11]: Stable
IC50 (MDA-MB-231 [1]): 13 nM
IC50 [2]: 11 nM
Stability [13]: Stable
concentration at 16 days [14]: 200 ng/mL
logD [3]: 1.9
logD [4]: 1.9
solubility [5]: 28.2 µM (≈ 10.5 µg/mL)
bioavailability [23]: 15 to 20%
inhibition (INH) [24]: Not Active
EC50 (MCF7 [6]): 13 nM
IC50 (MCF7 [7]): 10 nM
Compound: CN1CCN(S(=O)(=O)c2ccc(N3CCCC3=O)cc2)c2ccccc21
fold change (FC) (MDA-MB-231 [8]): 2 - 3
CI (MCF7 [9]): 0.97
CI (MDA-MB-231 [10]): 0.68
Activity (MDA-MB-231 [12]): 93.7%
Activity (MDA-MB-231 [15]): 91.5%
Activity (MDA-MB-231 [16]): 154 mm3
Activity (MDA-MB-231 [17]): 93.7 - 96.2%
CI (MDA-MB-231 [18]): 0.72
CI (MCF7 [19]): <1
inhibition (INH) [20]: Not Active
CI (MCF7 [21]): 0.75
fold change (FC) (Mus musculus [22]): 3
fold change (FC) (Mus musculus [25]): 1.5
fold change (FC) (Mus musculus [26]): 30
Activity (MDA-MB-231 [27]): 24.7 mm3
CI (MDA-MB-231 [28]): <1
fold change (FC) (MCF7 [29]): 2 - 3

IC50 (MDA-MB-231 [1]): 13 nM
IC50 [2]: 18 nM
EC50 (MCF7 [6]): 5 nM
IC50 (MCF7 [7]): 7 nM
Compound: CN1CCN(S(=O)(=O)c2ccc(N3CCC=N3)cc2)c2ccccc21

IC50 [2]: 11 nM
Compound: CC1CCc2ccccc2N1S(=O)(=O)c1ccc(N2CCCC2=O)cc1 (racemic)

IC50 [2]: > 5000 nM
Compound: O=C1CCCN1c1ccc(S(=O)(=O)N2CCNc3ccccc32)cc1

IC50 [2]: > 5000 nM
Compound: O=C1CCCN1c1ccc(C(=O)N2CCCc3ccccc32)cc1

IC50 [2]: > 5000 nM
Compound: CC(=O)N(C)c1ccc(S(=O)(=O)N2CCCc3ccccc32)cc1

IC50 [2]: > 5000 nM
Compound: O=C1CCCCN1c1ccc(S(=O)(=O)N2CCCc3ccccc32)cc1

IC50 [2]: 634 nM
Compound: O=C1CCCN1c1ccc(S(=O)(=O)N2CCc3ccccc3C2)cc1

IC50 [2]: > 5000 nM
Compound: O=C1CCCN1c1ccc(S(=O)(=O)N2CCCc3ncccc32)cc1

IC50 [2]: 9 nM
logD [3]: 3.3
logD [4]: 3.6
solubility [5]: 23.1 µM (≈ 8.9 µg/mL)
Compound: CC1CN(C)c2ccccc2N1S(=O)(=O)c1ccc(N2CCCC2=O)cc1 (racemic)

IC50 [2]: 1650 nM
Compound: O=S(=O)(c1ccc(-n2cccn2)cc1)N1CCCc2ccccc21

IC50 [2]: 13 nM
logD [3]: 3.1
logD [4]: 3.1
solubility [5]: 2.9 µM (≈ 1.13 µg/mL)
Compound: O=C1CCCN1c1ccc(S(=O)(=O)N2CCCc3cc(Cl)ccc32)cc1
